Active and inactive are the calls of the source.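 The calls were made as follows, unless noted: active = GFP response above 150% of the DMSO level; inconclusive = fewer than 70 events counted for a yeast strain; inactive = the rest.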
How the values were obtained:
[1] = RPL19A-GFP modulators, yeast TOR pathway, confirmation, cell-based, S. cerevisiae, flow cytometry, cherry picks, mother/daughter gates (AID 2270;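 active = GFP response below 50% of the DMSO control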); details: S. cerevisiae RPL19A-GFP strain, 3 h, at 10 µM, stronger effect = lower value, 100 = same GFP as DMSO wells
[2] = LAP4-GFP expression modulators in yeast, confirmation, cell-based, cherry picks, flow cytometry, mother/daughter gates (AID 2271;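 active = GFP response above 150% of the DMSO control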;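 also: ratio of sample to DMSO plate mean so 100% equals DMSO level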); details: S. cerevisiae LAP4-GFP strain, 3 h, at 10 µM, stronger effect = higher value, 100 means same as DMSO control
Outline: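 Test system: GFP-fusion yeast strain. Medium: synthetic complete (SC) yeast growth medium. Timing: 3 h treatment at 30 °C with rotation. Measured by: GFP by flow cytometry. Control set: positive rapamycin (400 ng/mL), negative DMSO.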

[3] = modulators of MEP2-GFP levels in yeast, confirmation, S. cerevisiae, flow cytometry GFP, cherry picks (AID 2272;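 active = GFP response above 150% of the DMSO control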;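 also: ratio of well signal to plate DMSO mean so 100% equals DMSO level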); details: S. cerevisiae MEP2-GFP strain, 3 h, at 10 µM, stronger effect = higher value
[4] = AGP1-GFP expression modulators, hit retest, confirmation, cell-based, flow cytometry, S. cerevisiae, cherry picks (AID 2273);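 also: median GFP channel fluorescence over the whole cell population gate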; details: S. cerevisiae AGP1-GFP strain, 3 h, at 10 µM
[5] = modulators of CIT2-GFP expression in yeast, confirmation, S. cerevisiae, GFP fusion, cherry picks, mother/daughter gates (AID 2274); details: S. cerevisiae CIT2-GFP strain, flow cytometry, 3 h, at 10 µM, stronger effect = higher value
[6] = measured here: daughter cell gate
[7] = measured here: mother cell gate
[8] = measured here: daughter cell gate response
[9] = measured here: mother cell gate response

| SMILES | GFP response vs DMSO [1] | GFP response vs DMSO [1, 6] [%] | GFP response vs DMSO [1, 7] [%] | GFP response relative to DMSO [2] | GFP response relative to DMSO [2, 8] [%] | GFP response relative to DMSO [2, 9] [%] | GFP response vs DMSO [3] | GFP response, % of DMSO [4] | GFP response, % of DMSO [5] | GFP response, % of DMSO [5, 6] [%] | GFP response, % of DMSO [5, 7] [%] |
| --- | --- | --- | --- | --- | --- | --- | --- | --- | --- | --- | --- |
| Cc1c(Br)cc(C(=O)O)c(C)c1C | 94.4% (inactive) | 94.7 | 88 | 101% (inactive) | 101 | 102 | 94.7% (inactive) | 97.1% (inactive) | 97.3% (inactive) | 95.6 | 99.3 |
| C/C(=N\NC(=O)c1ccc(Cl)c(Cl)c1)c1cccc(NC(=O)C(C)C)c1 | 99.9% (inactive) | 99.8 | 101 | 94.2% (inactive) | 93.6 | 94.6 | 99.5% (inactive) | 96% (inactive) | 99.3% (inactive) | 100 | 96.8 |
| COC(=O)/C(=C/c1c[nH]c2ccccc12)[N+](=O)[O-] | 99.6% (inactive) | 95.1 | 95.1 | 162% (active) | 149 | 164 | 111% (inactive) | 86.9% (inactive) | 89.8% (inactive) | 89.9 | 80.7 |
| Cc1cccc(CS(=O)(=O)c2ncc(Cl)c(C(=O)Nc3c(C)cccc3C)n2)c1 | 106% (inactive) | 98.6 | 107 | 106% (inactive) | 101 | 107 | 105% (inactive) | 99.4% (inactive) | 100% (inactive) | 97.4 | 101 |
| CCCn1nc(C(=O)OCC(=O)c2ccc3c(c2)NC(=O)CO3)c2ccccc2c1=O | 97.2% (inactive) | 96.6 | 96.5 | 98.2% (inactive) | 97.5 | 98.4 | 105% (inactive) | 96.3% (inactive) | 100% (inactive) | 97.4 | 101 |
| Cc1c(NC2=C(Cl)C(=O)N(c3ccccc3Cl)C2=O)c(=O)n(-c2ccccc2)n1C | 94.7% (inactive) | 96.6 | 95.6 | 93.7% (inactive) | 96.6 | 94.1 | 96.6% (inactive) | 102% (inactive) | 110% (inactive) | 108 | 110 |
| Cc1nn2c(NCCCN3CCOCC3)c3c(nc2c1-c1ccccc1)CCC3 | 101% (inactive) | 102 | 101 | 98.2% (inactive) | 97.5 | 98.4 | 99% (inactive) | 103% (inactive) | 100% (inactive) | 101 | 101 |
| O=C(Nc1c2c(nn1-c1ccccc1)CS(=O)C2)c1ccco1 (stereo not drawn) | 96.5% (inactive) | 97.3 | 95 | 92.9% (inactive) | 96 | 95.4 | 99.3% (inactive) | 100% (inactive) | 97.2% (inactive) | 99.3 | 96 |

Source: PubChem BioAssay
